Experimental data as given in ChEMBL document CHEMBL4190252, “Synthesis, antitumor activity and CDK1 inhibiton of new thiazole nortopsentin analogues” (Eur J Med Chem, 2017).
Active and inactive are the calls of the source. No cut-off for these calls is given here.

What follows are compounds tested on CCRF-CEM (assay: Growth inhibition of human CCRF-CEM cells incubated for 48 hrs by sulforhodamine B assay). Conditions: not given.
Format: functional
In short: (§1)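 NCI full panel screen: five 10-fold dilutions (10^-4–10^-8 M). GI50 is the molar concentration giving 50% inhibition of net cell growth.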

Row | Structure (SMILES) | GI50
1 | COCCn1cc(-c2nc(-c3c[nH]c4ncccc34)cs2)c2cc(OC)ccc21 | 6.7 µM

What follows are compounds tested on MOLT-4 (assay: Growth inhibition of human MOLT4 cells incubated for 48 hrs by sulforhodamine B assay). Conditions: MOLT-4, 48 h.
Format: functional
In short: as §1

Row | Structure (SMILES) | GI50
2 | COCCn1cc(-c2nc(-c3c[nH]c4ncccc34)cs2)c2cc(OC)ccc21 | 6.02 µM

These compounds were tested on RPMI-8226 (assay: Growth inhibition of human RPMI8226 cells incubated for 48 hrs by sulforhodamine B assay). Conditions: RPMI-8226, 48 h.
Format: functional
In short: as §1

Row | Structure (SMILES) | GI50
3 | COCCn1cc(-c2nc(-c3c[nH]c4ncccc34)cs2)c2cc(OC)ccc21 | 7.09 µM

These compounds were tested on EKVX (assay: Growth inhibition of human EKVX cells incubated for 48 hrs by sulforhodamine B assay). Conditions: not given.
Format: functional
In short: as §1

Row | Structure (SMILES) | GI50
4 | COCCn1cc(-c2nc(-c3c[nH]c4ncccc34)cs2)c2cc(OC)ccc21 | 0.07 µM

Each compound was assayed on NCI-H322M (assay: Growth inhibition of human NCI-H322M cells incubated for 48 hrs by sulforhodamine B assay). Conditions: not given.
Format: functional
In short: as §1

Row | Structure (SMILES) | GI50
5 | COCCn1cc(-c2nc(-c3c[nH]c4ncccc34)cs2)c2cc(OC)ccc21 | 1.95 µM

Each compound was assayed on NCI-H460 (assay: Growth inhibition of human NCI-H460 cells incubated for 48 hrs by sulforhodamine B assay). Conditions: NCI-H460, 48 h.
Format: functional
In short: as §1

Row | Structure (SMILES) | GI50
6 | COCCn1cc(-c2nc(-c3c[nH]c4ncccc34)cs2)c2cc(OC)ccc21 | 1.32 µM

Each compound was assayed on SW-620 (assay: Growth inhibition of human SW620 cells incubated for 48 hrs by sulforhodamine B assay). Conditions: SW-620, 48 h.
Format: functional
In short: (§2)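 NCI full-panel human tumour cell screen. Cells were exposed to five 10-fold dilutions from 10^-4 to 10^-8 M. GI50 is the molar concentration giving 50% inhibition of net cell growth, and a mean graph midpoint was calculated across the panel.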

Row | Structure (SMILES) | GI50
7 | COCCn1cc(-c2nc(-c3c[nH]c4ncccc34)cs2)c2cc(OC)ccc21 | 4.5 µM

These compounds were tested on SF-539 (assay: Growth inhibition of human SF539 cells incubated for 48 hrs by sulforhodamine B assay). Conditions: SF-539, 48 h.
Format: functional
In short: as §1

Row | Structure (SMILES) | GI50
8 | COCCn1cc(-c2nc(-c3c[nH]c4ncccc34)cs2)c2cc(OC)ccc21 | 3.99 µM

These compounds were tested on SNB-75 (assay: Growth inhibition of human SNB75 cells incubated for 48 hrs by sulforhodamine B assay). Conditions: SNB-75, 48 h.
Format: functional
In short: as §2

Row | Structure (SMILES) | GI50
9 | COCCn1cc(-c2nc(-c3c[nH]c4ncccc34)cs2)c2cc(OC)ccc21 | 1.1 µM

What follows are compounds tested on M14 (assay: Growth inhibition of human M14 cells incubated for 48 hrs by sulforhodamine B assay). Conditions: M14, 48 h.
Format: functional
In short: as §1

Row | Structure (SMILES) | GI50
10 | COCCn1cc(-c2nc(-c3c[nH]c4ncccc34)cs2)c2cc(OC)ccc21 | 5.82 µM

What follows are compounds tested on MDA-MB-435 (assay: Growth inhibition of human MDA-MB-435 cells incubated for 48 hrs by sulforhodamine B assay). Conditions: MDA-MB-435, 48 h.
Format: functional
In short: as §1

Row | Structure (SMILES) | GI50
11 | COCCn1cc(-c2nc(-c3c[nH]c4ncccc34)cs2)c2cc(OC)ccc21 | 6.41 µM

Each compound was assayed on SK-MEL-2 (assay: Growth inhibition of human SK-MEL-2 cells incubated for 48 hrs by sulforhodamine B assay). Conditions: SK-MEL-2, 48 h.
Format: functional
In short: as §2

Row | Structure (SMILES) | GI50
12 | COCCn1cc(-c2nc(-c3c[nH]c4ncccc34)cs2)c2cc(OC)ccc21 | 3.56 µM

What follows are compounds tested on SK-MEL-28 (assay: Growth inhibition of human SK-MEL-28 cells incubated for 48 hrs by sulforhodamine B assay). Conditions: SK-MEL-28, 48 h.
Format: functional
In short: as §2

Row | Structure (SMILES) | GI50
13 | COCCn1cc(-c2nc(-c3c[nH]c4ncccc34)cs2)c2cc(OC)ccc21 | 7.39 µM

Each compound was assayed on SK-MEL-5 (assay: Growth inhibition of human SK-MEL-5 cells incubated for 48 hrs by sulforhodamine B assay). Conditions: SK-MEL-5, 48 h.
Format: functional
In short: as §2

Row | Structure (SMILES) | GI50
14 | COCCn1cc(-c2nc(-c3c[nH]c4ncccc34)cs2)c2cc(OC)ccc21 | 5.53 µM

These compounds were tested on OVCAR-3 (assay: Growth inhibition of human OVCAR3 cells incubated for 48 hrs by sulforhodamine B assay). Conditions: OVCAR-3, 48 h.
Format: functional
In short: as §1

Row | Structure (SMILES) | GI50
15 | COCCn1cc(-c2nc(-c3c[nH]c4ncccc34)cs2)c2cc(OC)ccc21 | 4.66 µM

These compounds were tested on OVCAR-4 (assay: Growth inhibition of human OVCAR4 cells incubated for 48 hrs by sulforhodamine B assay). Conditions: OVCAR-4, 48 h.
Format: functional
In short: as §1

Row | Structure (SMILES) | GI50
16 | COCCn1cc(-c2nc(-c3c[nH]c4ncccc34)cs2)c2cc(OC)ccc21 | 0.03 µM

These compounds were tested on CAKI-1 (assay: Growth inhibition of human Caki1 cells incubated for 48 hrs by sulforhodamine B assay). Conditions: CAKI-1, 48 h.
Format: functional
In short: as §1

Row | Structure (SMILES) | GI50
17 | COCCn1cc(-c2nc(-c3c[nH]c4ncccc34)cs2)c2cc(OC)ccc21 | 4.36 µM

What follows are compounds tested on RXF 393 (assay: Growth inhibition of human RXF393 cells incubated for 48 hrs by sulforhodamine B assay). Conditions: RXF 393, 48 h.
Format: functional
In short: as §1

Row | Structure (SMILES) | GI50
18 | COCCn1cc(-c2nc(-c3c[nH]c4ncccc34)cs2)c2cc(OC)ccc21 | 1.18 µM

These compounds were tested on UO-31 (assay: Growth inhibition of human UO31 cells incubated for 48 hrs by sulforhodamine B assay). Conditions: UO-31, 48 h.
Format: functional
In short: as §2

Row | Structure (SMILES) | GI50
19 | COCCn1cc(-c2nc(-c3c[nH]c4ncccc34)cs2)c2cc(OC)ccc21 | 2.31 µM

What follows are compounds tested on DU-145 (assay: Growth inhibition of human DU145 cells incubated for 48 hrs by sulforhodamine B assay). Conditions: DU-145, 48 h.
Format: functional
In short: as §1

Row | Structure (SMILES) | GI50
20 | COCCn1cc(-c2nc(-c3c[nH]c4ncccc34)cs2)c2cc(OC)ccc21 | 4.28 µM

Each compound was assayed on MDA-MB-231 (assay: Growth inhibition of human MDA-MB-231 cells incubated for 48 hrs by sulforhodamine B assay). Conditions: MDA-MB-231, 48 h.
Format: functional
In short: as §1

Row | Structure (SMILES) | GI50
21 | COCCn1cc(-c2nc(-c3c[nH]c4ncccc34)cs2)c2cc(OC)ccc21 | 2.02 µM

Each compound was assayed on T47D (assay: Growth inhibition of human T47D cells incubated for 48 hrs by sulforhodamine B assay). Conditions: not given.
Format: functional
In short: as §2

Row | Structure (SMILES) | GI50
22 | COCCn1cc(-c2nc(-c3c[nH]c4ncccc34)cs2)c2cc(OC)ccc21 | 0.04 µM

The compounds below were run on MCF7 (assay: Induction of apoptosis in human MCF7 cells assessed as late apoptotic cells at 5 x 10^-8 M after 72 hrs by Annexin V/propidium iodide double staining-based flow cytometry (reference value: 0%)). Conditions: not given.
Format: functional
In short: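 MCF-7 cells were grown in RPMI with 10% FBS, 2 mM L-glutamine and antibiotics at 37 °C in 5% CO2. They were seeded at 2.0 x 10^5 cells/cm2 in triplicate, left to adhere overnight, then treated for 72 h; DMSO 0.1% served as vehicle. Trypsinised cells at 2.0 x 10^5/mL were stained with annexin V-FITC and PI for 15 min at room temperature in the dark. At least 1.0 x 10^4 cells were gated into viable, early apoptotic, late apoptotic and necrotic quadrants.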

Row | Structure (SMILES) | Activity
23 | COCCn1cc(-c2nc(-c3c[nH]c4ncccc34)cs2)c2cc(OC)ccc21 | 0.1%

The compounds below were run on MCF7 (assay: Cell cycle arrest in human MCF7 cells assessed as increase in accumulation at G2/M phase at GI50 concentration after 48 hrs by propidium iodide-staining based flow cytometry). Conditions: not given.
Format: functional
In short: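 Cells were trypsinized, washed in cold PBS, and 1 x 10^6 cells stained with 20 µg/ml PI plus 200 µg/ml RNase for 30 min at room temperature in the dark. At least 1x 10^4 cells were analysed by flow cytometry. Mean±SD of three experiments in triplicate.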

Row | Structure (SMILES) | Activity
24 | COCCn1cc(-c2nc(-c3c[nH]c4ncccc34)cs2)c2cc(OC)ccc21 | Active

These compounds were tested on Caco-2 (assay: Cytotoxicity against human Caco2 cells assessed as reduction in cell viability after 72 hrs by MTT assay). Conditions: caco-2, 72 h.
Format: cell-based
In short: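 Caco-2 cells grown in RPMI with 10% FBS and L-glutamine, then treated 15 days after confluence, once differentiated into normal intestinal-like cells. Seeded at 2 × 10^4 cells/well and exposed 72 h to 5–100 µM, DMSO 0.1% vehicle. MTT 2 h at 37 °C, formazan in DMSO, absorbance 570 nm. Vehicle control = 100%; LC50 from viability-versus-concentration plot. At least three experiments in triplicate.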

Row | Structure (SMILES) | LC50
25 | COCCn1cc(-c2nc(-c3c[nH]c4ncccc34)cs2)c2cc(OC)ccc21 | < 100 µM

The compounds below were run on Caco-2 (assay: Cytotoxicity against human Caco2 cells assessed as reduction in cell survival at 25 to 100 uM after 72 hrs by MTT assay). Conditions: caco-2, 72 h.
Format: cell-based
In short: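 Caco-2 cells, differentiated 15 days post-confluence, seeded at 2 x 10^4 cells/well and treated 72 h with 5–100 µM compound. MTT added (5 mg/mL in FBS-free medium), 2 h at 37 °C, formazan dissolved in DMSO, absorbance at 570 nm. Viability relative to vehicle control (100%); LC50 taken from the viability-concentration plot. At least three experiments in triplicate.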

Row | Structure (SMILES) | Activity
26 | COCCn1cc(-c2nc(-c3c[nH]c4ncccc34)cs2)c2cc(OC)ccc21 | Non-Toxic
